Laboratory results taken from PubChem BioAssay.
Inconclusive results are not listed. Calls of active or inactive are those of the source.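 Rule for the calls, unless noted: active = RAM network inhibition above 8.4% in each of two replicates, 3 SD over the compound average; inconclusive = above 8.4% inhibition in only one replicate; inactive = 8.4% inhibition or less in each replicate.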

Legend:
[1] = Coupled enzyme confirmation of inhibitors against recombinant Mtb PanC (AID 375; call rule not given here); details: coupled enzyme assay
[2] = target: Pantothenate synthetase (Mycobacterium tuberculosis (strain ATCC 25618 / H37Rv)) (UniProt P9WIL5); test: as above; details: coupled enzyme assay; at 10 µM, stronger effect = higher value
Sequence of Pantothenate synthetase (Mycobacterium tuberculosis (strain ATCC 25618 / H37Rv)) (P9WIL5 whole entry, looked up): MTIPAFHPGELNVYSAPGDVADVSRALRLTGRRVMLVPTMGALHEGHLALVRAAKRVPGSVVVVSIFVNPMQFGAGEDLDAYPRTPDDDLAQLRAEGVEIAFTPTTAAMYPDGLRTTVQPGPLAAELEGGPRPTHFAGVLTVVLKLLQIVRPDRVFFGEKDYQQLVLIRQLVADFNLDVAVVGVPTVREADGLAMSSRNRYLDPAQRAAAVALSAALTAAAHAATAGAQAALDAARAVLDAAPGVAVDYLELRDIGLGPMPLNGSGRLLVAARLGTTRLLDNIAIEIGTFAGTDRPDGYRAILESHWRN

[3] = S. cerevisiae growth inhibition in permissive medium (OD615), pilot counter-assay for S. cerevisiae lifespan shortening project, permissive growth control (AID 705;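 active = growth inhibition above 25% in both replicates, a cutoff set 3 SD above the mean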); details: OD615, 24 h, at 10 µM, stronger effect = higher value
In short: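 Material: engineered DeaD yeast; compound dosing: one dose 10 µM, DMSO 0.25% final; measure: yeast growth inhibition indicated by reduced 24 h OD615; detection: OD615 turbidity read; incubation: cells pre-grown 4 h, then 24 h compound exposure, 30 °C humidified; medium: permissive synthetic complete medium with raffinose and galactose carbon sources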

[4] = S. cerevisiae growth inhibition in restrictive medium, OD615, pilot screen, restrictive growth control, yeast lifespan reduction project (AID 706;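 active = growth inhibition above a set limit, 3 SD over mean compound inhibition, in both replicates, cut at about 43% in these data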;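 note: modified DeaD lifespan yeast strain shifted to restrictive glucose medium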); details: OD615, 48 h, at 10 µM, stronger effect = higher value
In short: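 material = engineered S. cerevisiae DeaD strain | medium = glucose-based CSMM-D restrictive medium | times = 4 h pre-incubation, 48 h exposure at 30 °C | technique = OD615 absorbance reading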

[5] = doxorubicin toxicity protection in MRP-1 cells – H69AR cells, CellTiter-Glo, duplicate, MRP-1 activator project, pilot screen (AID 807;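 active = viability increase at or above a cutoff of the median across tested compounds plus 3 SD, cut at about 8.5% in these data, passing the limit was not always enough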;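 note: compound pretreatment 18-22 h then 72 h combined with doxorubicin; 0% = doxorubicin alone and 100% = vehicle without doxorubicin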); details: H69AR viability with doxorubicin, CellTiter-Glo luminescence; at 10 µM; stronger effect = higher value
[6] = viability of HCT116 without oncogenic beta-catenin – human colon tumor cells, pilot screen (AID 823;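 active = cell viability at or below a set limit in both duplicate runs, the limit being the all-compound median minus 4 SD, cut at about 23% in these data, passing the limit was not always enough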;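 note: 0% = wells killed by 20 µM Hyamine and 100% = untreated DMSO cell wells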); details: HCT116 beta-catenin knockout viability, CellTiter-Glo, 60 h; at 10 µM; stronger effect = lower value
[7] = viability of PTEN-null HCT116 cells – cell-based, HCT116 clonal line, CellTiter-Glo, pilot screen (AID 824;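 active = viability at or below 27.92% in each of two runs, the all-compound median minus 4 SD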;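 note: 0% = 20 µM Hyamine control and 100% = vehicle cell control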); details: HCT116 PTEN-deleted viability, 60 h, at 10 µM, stronger effect = lower value
[8] = RAM pathway blockade in budding yeast – dse1pr::URA3 reporter, 5-FOA selection, pilot screen (AID 869;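 active = inhibition over a set limit, the all-compound mean plus 3 SD, in both replicate runs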;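 note: 0% = DMSO wells with no growth and 100% = 10 µM 1-NA-PP1 with full growth; RAM network block rescues cells from 5-FOA so hits raise OD615 growth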); details: S. cerevisiae dse1pr::URA3 5-FOA growth, OD615, 2 d, at 10 µM, stronger effect = higher value
[9] = RAM signaling pathway blockade in yeast – S. cerevisiae, Pdr1DBD-CYC8 efflux-inhibited sensitized strain, primary screen (AID 1298);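 note: 0% = DMSO untreated cells without growth and 100% = 10 µM 1-NA-PP1 full growth; higher means more yeast growth rescued from 5-FOA killing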; details: S. cerevisiae cbk1-as DSE1-URA3 strain, 5-FOA growth OD615, 2 d; at 50 µM; stronger effect = higher value
[10] = measured here: coupling enzymes IC50 repeat trials unless noted

Cc1ccc(Cn2ccc(NC(=O)c3cc(-c4ccc(Cl)cc4)on3)n2)cc1
IC50 [1, 10]: > 100 µM
outcome [2]: inactive

COc1ccccc1N=Cc1c(O)n(C)c(=O)n(C)c1=O
growth inhibition [3]: -6.69% (inactive)
growth inhibition [4]: 1.98% (inactive)
viability increase [5]: 0.23% (inactive)
viability [6]: 87.1% (inactive)
viability [7]: 99.6% (inactive)
inhibition [8]: -0.295% (inactive)
RAM network inhibition [9]: 2.71% (inactive)

Cc1c(C(=O)N2CCC3(CC2)OCCO3)oc2ccc(S(=O)(=O)N3CCOCC3)cc12
growth inhibition [3]: -9.41% (inactive)
growth inhibition [4]: -18.4% (inactive)
viability increase [5]: -1.67% (inactive)
viability [7]: 98.4% (inactive)
inhibition [8]: 1.09% (inactive)
RAM network inhibition [9]: 1.19% (inactive)

Cn1c(O)c(C=NCCc2c[nH]c3ccccc23)c(=O)n(C)c1=O
growth inhibition [3]: -0.425% (inactive)
growth inhibition [4]: -3.75% (inactive)
viability increase [5]: -2.67% (inactive)
viability [6]: 101% (inactive)
viability [7]: 91.4% (inactive)
inhibition [8]: 1.54% (inactive)
RAM network inhibition [9]: -0.15% (inactive)

COc1ccc(C2C(C(=O)N3CCC4(CC3)OCCO4)CC(=O)N2c2ccc(OC)cc2)cc1 (centres undefined)
growth inhibition [3]: -8.58% (inactive)
growth inhibition [4]: -2.57% (inactive)
viability increase [5]: -3.2% (inactive)
viability [7]: 103% (inactive)
inhibition [8]: 1% (inactive)
RAM network inhibition [9]: 5.09% (inactive)

CC(C)(C)C1CCc2onc(C(=O)Nc3cnn(Cc4ccc(F)cc4)c3)c2C1 (centres undefined)
IC50 ([1]; measured here: coupling enzymes IC50 repeat trials): > 100 µM
IC50 ([1]; measured here: coupling enzymes counter-screen IC50): > 100 µM

CN(C)C1(c2nnnn2-c2ccc(Cl)cc2)CCCCC1
growth inhibition [3]: -14.4% (inactive)
growth inhibition [4]: -18.1% (inactive)
viability increase [5]: 0.76% (inactive)
viability [6]: 86.2% (inactive)
viability [7]: 76.3% (inactive)
inhibition [8]: 2.52% (inactive)
RAM network inhibition [9]: 3.64% (inactive)

Cc1ccc(Cn2ccc(NC(=O)c3cc(-c4ccco4)on3)n2)cc1
IC50 [1, 10]: > 100 µM
outcome [2]: inactive
